# From article PMC4062594 (Nature chemical biology, 2014)
# Legend:
# [1] = patients; cited from earlier work
# PTP1B1-405 [2] = target: T1, PTP1B1-405 (Homo sapiens, UniProt P18031); assay: Binding of recombinant protein to bead-immobilized compound; conditions: in vitro
# T1 sequence (P18031 1-405): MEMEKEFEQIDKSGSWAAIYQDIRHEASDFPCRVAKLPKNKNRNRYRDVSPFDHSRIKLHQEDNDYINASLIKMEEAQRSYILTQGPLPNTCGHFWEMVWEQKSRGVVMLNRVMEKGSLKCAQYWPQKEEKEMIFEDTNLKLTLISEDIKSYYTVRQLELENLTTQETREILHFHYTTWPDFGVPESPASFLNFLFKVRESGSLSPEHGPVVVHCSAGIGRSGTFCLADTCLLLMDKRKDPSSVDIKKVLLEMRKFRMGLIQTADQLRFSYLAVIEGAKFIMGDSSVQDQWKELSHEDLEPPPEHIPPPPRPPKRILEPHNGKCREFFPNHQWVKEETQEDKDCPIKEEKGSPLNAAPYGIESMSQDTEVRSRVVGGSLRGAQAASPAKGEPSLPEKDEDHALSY
# Procedure, shortened: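 Beads were washed in the same buffer plus 0.01% NP-40 and 1% glycerol, then heat-eluted in SDS sample buffer. Eluates were run on 10% SDS-PAGE and stained with Coomassie or silver.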
# PTP1B1-405 [3] = target: T1, PTP1B1-405; assay: Gel filtration
# [4] = system: panel of breast cancer cells; assay: Cell proliferation assay; assay type: cell-based
# Procedure, shortened: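 Cells (1 × 10^4) per well were grown 12–96 hours in growth medium without or with test compound (2 and 5 μM). Proliferation was read by CellTiter-Glo luminescence.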
smiles,measurement,setting,value
"CC(C)[C@@H](CC[C@@H](C)[C@H]1CC[C@H]2[C@@H]3[C@H](O)C[C@H]4C[C@@H](NCCCNCCCCNCCCN)CC[C@]4(C)[C@H]3CC[C@]12C)OS(=O)(=O)O [MSI-1436, Trodusquemine]",tolerability,[1],well tolerated
same,binding to bead-immobilized compound,PTP1B1-405 [2],bound
same,oligomerization of the phosphatase,PTP1B1-405 [3],did not cause the phosphatase to oligomerize
same,calculated molecular weight of PTP1B1-405,PTP1B1-405 [3]; in the presence of the inhibitor (~47k in the absence),~ 43 k
same,nature of effects (cytostatic versus cytotoxic),[4],"primarily cytostatic, rather than cytotoxic"
same,proliferation,"[4]; cells sensitive to Lapatinib, MSI-1436 2 and 5 μM",inhibited proliferation
